Screening results from PubChem BioAssay.
Most compounds without a hit are left out; they make up all but 2.1% or so of the library.
APJ antagonist – APJ receptor antagonism. P35414. CHO-K1 APJ beta-arrestin complementation, luminescence. inhibition, % at 20 µM. 330,000 compounds, 0.32% hits;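 active means inhibition above about 40% at 20 µM, limit read from the data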;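 further: cells challenged with 10 nM apelin-13 agonist together with compound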
CCR6 antag – blocks CCL20-driven beta-arrestin recruitment at human CCR6; P51684; CHO-K1 CCR6 PathHunter beta-arrestin, luminescence, CCL20-stimulated; AID 493098; inhibition, % at 20 µM; 340,000 compounds, 0.49% hits;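 active means compounds whose inhibition of the agonist-driven luminescence signal at 20 µM reaches about 50%, limit read from the data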;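 further: cells stimulated with CCL20 at 14 nM final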
APJ agonist – APJ receptor agonism. CHO-K1 APJ PathHunter beta-arrestin, luminescence; 0% DMSO wells, 100% apelin. P35414. AID 2520. 330,000 compounds, 0.11% hits. activation, % at 20 µM;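 active means activation more than six SD over the plate average, tested at 20 µM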
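Test system: CHO-K1 APJ beta-arrestin complementation cell line | Compound: Single test compound dose, 20 µM final, 1% DMSO | Incubation: Compound 90 min 25 °C, reagent 1 h | Measured by: beta-gal luminescence | Read-out basis: APJ–arrestin association signal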
m5-HT2A agonist – mouse HTR2A agonism via beta-arrestin recruitment. P35363. 360,000 compounds, 0.66% hits. CHO-K1 mHTR2A beta-arrestin complementation, luminescence; percent of 30 µM serotonin response. AID 624169. activation, % at 7.6 µM;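 active means activation above a run cutoff, the mean activation of all tested compounds plus 3 SD, cut at about 14% in these data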
EBI2 block – EBI2 (human) antagonism. P32249. EBI2 beta-arrestin recruitment, luminescence, 7a,25-OHC stimulated. inhibition, % at 5 µM. 360,000 compounds, 0.81% hits; in the data active means inhibition above about 38%;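 further: enzyme fragment complementation signal reports receptor beta-arrestin coupling in cells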
CXCR6 block – CXCR6 (human) receptor inhibition; O00574; CHO-K1 PathHunter CXCR6 beta-arrestin, luminescence; inhibition, % at 20 µM; 360,000 compounds, 0.36% hits; AID 602244; in the data active means inhibition above about 34%, passing the limit was not always enough;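 further: antagonist mode with CXCL16 agonist at 10 nM final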
Target sequence (O00574 whole entry, looked up): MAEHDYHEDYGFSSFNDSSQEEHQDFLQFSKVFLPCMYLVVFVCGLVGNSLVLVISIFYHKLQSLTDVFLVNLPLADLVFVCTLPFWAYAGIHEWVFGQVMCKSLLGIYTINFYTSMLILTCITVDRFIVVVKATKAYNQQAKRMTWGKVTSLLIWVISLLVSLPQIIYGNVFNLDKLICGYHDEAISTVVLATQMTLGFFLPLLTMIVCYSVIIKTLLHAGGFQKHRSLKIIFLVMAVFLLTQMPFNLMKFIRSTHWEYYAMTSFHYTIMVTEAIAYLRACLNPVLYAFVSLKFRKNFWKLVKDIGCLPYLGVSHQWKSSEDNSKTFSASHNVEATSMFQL
MOR ag counter – OPRM1 agonism in mouse HTR2A counterscreen; shares compounds with m5-HT2A agonist; U2OS OPRM1 beta-arrestin PathHunter, luminescence; DMSO 0%, DAMGO 9.3 µM 100%; activation, % at 9.3 µM; 2,300 compounds, 5.3% hits; AID 624380;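 active means mean activation above the mean of DMSO-only wells plus 3 SD, cut at about 0.5% in these data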
m5-HT2A ag conf – confirmation of mouse HTR2A serotonin receptor agonists | shares compounds with m5-HT2A agonist | CHO-K1 PathHunter beta-arrestin recruitment, luminescence; DMSO 0%, 30 µM serotonin 100% | activation, % at 7.6 µM | 2,300 compounds, 19% hits | AID 624381;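 active means mean activation across triplicates above the hit threshold derived in the original primary screen, cut at about 15% in these data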
Of the large screens only hits and unclear results are named; the others gave an inactive call (follow-up assays come after a bar, where shown).

c1ccc(Nc2nc(N3CCCCC3)nc(N3CCNCC3)n2)cc1	m5-HT2A agonist 55 | MOR ag counter inactive | m5-HT2A ag conf 31
Cn1c(N)c(N2CCCCC2)c(=O)n(CC(=O)Nc2cccc(C#N)c2)c1=O	m5-HT2A agonist 20 | MOR ag counter inactive | m5-HT2A ag conf inactive
C[C@H](O)c1[nH]c2cc(F)ccc2c1[C@H](C)O	m5-HT2A agonist 20 | MOR ag counter inactive | m5-HT2A ag conf inactive
N#Cc1ccccc1OCC(=O)NC(N)=O	none
O=C(O)c1ccc(CSc2nnc(-c3ccc(Cl)cc3)o2)cc1	none
CCN(CC(=O)Nc1cccc(Br)c1)Cc1nc2ccccc2c(=O)[nH]1	none (no result: APJ antagonist, APJ agonist)
O=C(C[C@@H]1C/C=C\CCCC(=O)OC[C@@H]2CCCN2C1=O)NCCO	none
O=C(O)CCCC(=O)NCc1c(Cl)cccc1Sc1ccc(Cl)cc1	none
CCOC(=O)CNS(=O)(=O)c1cc(-c2nnc(Nc3ccc4c(c3)OCO4)c3ccccc23)ccc1C	m5-HT2A agonist 17.4 | MOR ag counter inactive | m5-HT2A ag conf inactive
Cc1ccc(C(=O)COC(=O)COc2ccccc2[N+](=O)[O-])s1	none
CCOc1ccc(CCNC(=O)COC(=O)CCc2cc(OC)c(OC)c(OC)c2)cc1OCC	none
CC(C)(C)c1ccc(OCCCC(=O)Nc2cccc(S(=O)(=O)N3CCOCC3)c2)cc1	none
COc1cc(-c2ccc3c(=O)c4ccccc4n(C)c3c2)cc(OC)c1OC	m5-HT2A agonist 17.9 | MOR ag counter inactive | m5-HT2A ag conf inactive
CC(C)c1cccc(C(C)C)c1NC(=O)COc1nncc2ccccc12	none
COc1ccc(-c2nc(CS(=O)CC(=O)NCCCN3CCOCC3)c(C)o2)cc1OC (configuration not stated)	m5-HT2A agonist 17 | MOR ag counter inactive | m5-HT2A ag conf inactive
CCC1(CC)NC(=S)NC1=S	none (no result: APJ antagonist, APJ agonist)
COc1ccc(CNS(=O)(=O)c2cc(Br)cc3c2N(C(C)=O)C(C)C3)cc1 (configuration not stated)	none
O=C(NCc1ccncc1)c1ccc(S(=O)(=O)Nc2ccccc2)cc1	m5-HT2A agonist 15 | MOR ag counter inactive | m5-HT2A ag conf inactive
CCC1=C(OC(=O)N(CC)CC)N2C(=O)OC(=NCC3CC3)[C@]2(Cc2ccccc2)[C@H]2C1=CC[C@H]1C(=O)N(CC)C(=O)[C@H]12	m5-HT2A agonist 17.6 | MOR ag counter 0.9 | m5-HT2A ag conf inactive
CCOc1ccccc1OCCCC(=O)OCC(=O)Nc1cccc(Cl)c1	none
CCOC(=O)C(C(=O)Nc1cccc(C)n1)C1CCCCC1 (configuration not stated)	m5-HT2A agonist 14.4 | MOR ag counter inactive | m5-HT2A ag conf inactive
CC(=O)OC[C@H]1O[C@@H](O/N=C/[C@@H](C)[C@H](OCc2ccccc2)C(C)C)[C@H](OC(C)=O)[C@@H](OC(C)=O)[C@@H]1OC(C)=O	none (no result: CCR6 antag, m5-HT2A agonist, EBI2 block, CXCR6 block)
COCCCNC(=O)C[C@H]1C[C@H](C(=O)N2CCOCC2)[C@@]2(CCC3CCCC3)c3[nH]c4cc(-c5ccco5)ccc4c3CCN2C1=O	m5-HT2A agonist 15.5 (no result: APJ antagonist, APJ agonist) | MOR ag counter inactive | m5-HT2A ag conf inactive
COc1ccc(-n2c(SCC(=O)Nc3cc(C)on3)nc3c(c2=O)SCC3)cc1OC	m5-HT2A agonist 23.1 | MOR ag counter inactive | m5-HT2A ag conf inactive
Cc1ccc(SCCNC(=O)c2ccccc2C)cc1	none
COC(=O)c1cc(=O)n(Cc2cccs2)c(=Nc2ccc(F)cc2)s1	none
COc1cc(NC(=O)C2CC(c3ccccc3Cl)=NO2)cc(OC)c1OC (configuration not stated)	m5-HT2A agonist 18.2 | MOR ag counter inactive | m5-HT2A ag conf inactive
CC(=O)O[C@H]1CC[C@@]2(C)C(CCC3C2CC[C@]2(C)OC(=O)CCC32)C1 (some centres not stated)	none
CC(C)(CCc1ccccn1)C(=O)C(CCc1ccccn1)CCc1ccccn1	m5-HT2A agonist 14 (no result: APJ antagonist, APJ agonist) | MOR ag counter inactive | m5-HT2A ag conf 33
Cc1nc(N2CCN(Cc3ccccc3)CC2)nc2c1C(=O)CCC2	none (no result: APJ antagonist, APJ agonist)
Cc1nc2ccc(NS(=O)(=O)c3ccc(F)cc3F)cc2s1	m5-HT2A agonist 22 | MOR ag counter inactive | m5-HT2A ag conf inactive
CC(c1ccc(F)cc1)n1c(-c2ccc3ccccc3n2)n[nH]c1=S (configuration not stated)	none
COc1ccc(CNc2oc(COc3ccccc3Cl)nc2C#N)cc1	none
Cc1cc(C)nc(SCC(=O)c2ccc(F)c(C)c2)n1	m5-HT2A agonist 36.4 | MOR ag counter inactive | m5-HT2A ag conf inactive
O=C(O)CCCCCN1C(=O)/C(=C\c2ccc(-c3ccc(Cl)cc3)o2)SC1=S	none
CCOC(=O)Cn1cc([N+](=O)[O-])c(OC)n1	none
CC1CCN(CCCn2c(SCC(=O)Nc3ccccc3Cl)nc3ccccc3c2=O)CC1	m5-HT2A agonist 43 | MOR ag counter inactive | m5-HT2A ag conf 24
Cc1ccc(NC(=O)CN2CCN(c3ccccn3)CC2)cc1S(=O)(=O)N(C)C	m5-HT2A agonist 51.4 | MOR ag counter inactive | m5-HT2A ag conf 117.9
O=C(c1ccccc1)N1CCN(Cc2ccc3c(c2)OCO3)CC1	none
N/C(Cc1ccc([N+](=O)[O-])cc1)=N\OC(=O)c1cccc(Br)c1	none
Cc1oc(-c2ccc(Cl)cc2)nc1CS(=O)CC(=O)NCCCN1CCCC(C)C1 (configuration not stated)	m5-HT2A agonist 17.2 | MOR ag counter inactive | m5-HT2A ag conf inactive
O=C(c1ccco1)N1CCN(Cc2cccnc2)CC1	none
C=CCN1CCc2cc(O)c(O)cc2C(c2ccccc2)C1 (configuration not stated)	m5-HT2A agonist 29 | MOR ag counter inactive | m5-HT2A ag conf 86
CC[C@]12c3[nH]c4ccccc4c3CCN1C(=O)C(CC(=O)NCc1cccc(C(F)(F)F)c1)C[C@@H]2C(=O)N1CCN(C(=O)c2ccco2)CC1 (some centres not stated)	m5-HT2A agonist 21.6 | MOR ag counter inactive | m5-HT2A ag conf inactive
O=C1CN(C(=O)NCC(=O)N[C@@H](Cc2ccccc2)C(=O)O)c2ccccc2N1	none
CCN1CCN(C(=S)Nc2cccc([N+](=O)[O-])c2)CC1	m5-HT2A agonist 26 | MOR ag counter inactive | m5-HT2A ag conf inactive
CC(C)(C)S(=O)N1Cc2cc(C(=O)NCc3ccc4c(c3)OCO4)nc(-c3cccc(-c4ccncc4)c3)c2[C@H]1CCO (some centres not stated)	none (no result: APJ antagonist, CCR6 antag, APJ agonist)
